Data set [1] addresses 3-beta-hydroxysteroid-Delta(8),Delta(7)-isomerase (Homo sapiens) (UniProt Q15125). The experiment in a line: Inhibition of delta8,7-isomerase in human HL60 cells assessed as accumulation of zymostenol at 50 uM after 24 hrs by GC/MS analysis. Type of data set: cell-based. Particulars: HL-60. The essentials:
(§1)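 HL-60 cells (1 × 10⁶) in lipid-free HL-60 medium given inhibitor at 50 μM or 1 μM (ethanol blank) for 24 h at 37 °C, 5% CO2. Pellet saponified in 1 M NaOH, 1 h at 70 °C, then TBME microextraction with cholestane internal standard. GC-MS sterol pattern compared with blanks and with AY 9944 and BM 15.766 references.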

The target is the same in data set [2]. The experiment in a line: Inhibition of delta8,7-isomerase in human HL60 cells assessed as accumulation of zymostenol at 1 uM after 24 hrs by GC/MS analysis. The data set is classed as cell-based. Particulars: HL-60. The essentials: as §1
In data set [3] the target is T1, 7-dehydrocholesterol reductase (Homo sapiens) (UniProt Q9UBM7).
T1 sequence (whole entry): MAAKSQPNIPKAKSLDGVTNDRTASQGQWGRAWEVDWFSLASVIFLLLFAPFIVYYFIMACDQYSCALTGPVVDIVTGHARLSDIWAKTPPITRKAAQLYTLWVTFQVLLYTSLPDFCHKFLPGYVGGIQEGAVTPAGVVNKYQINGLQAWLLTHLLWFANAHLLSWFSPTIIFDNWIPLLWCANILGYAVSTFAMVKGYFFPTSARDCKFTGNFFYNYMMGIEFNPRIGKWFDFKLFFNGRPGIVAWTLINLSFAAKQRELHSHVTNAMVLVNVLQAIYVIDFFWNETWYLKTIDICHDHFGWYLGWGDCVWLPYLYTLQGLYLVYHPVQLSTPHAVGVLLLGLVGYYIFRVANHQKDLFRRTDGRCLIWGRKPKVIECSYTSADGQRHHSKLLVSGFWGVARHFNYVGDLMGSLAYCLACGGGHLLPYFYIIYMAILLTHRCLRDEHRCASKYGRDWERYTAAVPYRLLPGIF
The experiment in a line: Inhibition of 7-dehydrocholesterol reductase in human HL60 cells assessed as accumulation of 7-dehydrocholesterol at 50 uM after 24 hrs by GC/MS analysis. Type of data set: cell-based. The following applies: HL-60. The method in brief:
as §1

In data set [4] the target is T1, 7-dehydrocholesterol reductase (Homo sapiens). The experiment in a line: Inhibition of 7-dehydrocholesterol reductase in human HL60 cells assessed as accumulation of 7-dehydrocholesterol at 1 uM after 24 hrs by GC/MS analysis. Type of data set: cell-based. Particulars: HL-60. The method in brief: as §1
The test system of data set [5] is Yarrowia lipolytica. The experiment in a line: Antifungal activity against Yarrowia lipolytica DSM 1345 after 48 hrs. Type of data set: organism-based. The following applies: in vivo. The essentials: (§2)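 MIC against the yeast strains determined according to DIN 58940-84; clotrimazole as positive control.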
The subject of data set [6] is Saccharomyces cerevisiae. The experiment in a line: Antimicrobial activity against Saccharomyces cerevisiae DSM 1333 after 48 hrs. The data set is classed as organism-based. Particulars: in vivo. The method in brief: as §2
Data set [7] deals with Nakaseomyces glabratus. The experiment in a line: Antifungal activity against Candida glabrata DSM 11226 after 48 hrs. The data set is classed as organism-based. The following applies: in vivo. The essentials:
as §2

Data set [8] relates to Yarrowia lipolytica. The experiment in a line: Antifungal activity against Yarrowia lipolytica DSM 1345 after 36 hrs by disc diffusion method. The data set is classed as organism-based. Particulars: in vivo. Background: A growth-free zone around the sample is the usual read-out of agar diffusion tests.
In data set [9] the test system is Saccharomyces cerevisiae. The experiment in a line: Antifungal activity against Saccharomyces cerevisiae DSM 1333 after 36 hrs by disc diffusion method. The data set is classed as organism-based. Particulars: in vivo.
In data set [10] the test system is Nakaseomyces glabratus. The experiment in a line: Antifungal activity against Candida glabrata DSM 11226 after 36 hrs by disc diffusion method. Type of data set: organism-based. Particulars: in vivo.
The nature of data set [11]: Antifungal activity against Aspergillus brasiliensis DSM 1988 after 36 hrs by disc diffusion method.
Data set [12] can be described thus: Antibacterial activity against Streptococcus entericus DSM 14446 after 36 hrs by disc diffusion method.
A short description of data set [13]: Antibacterial activity against Staphylococcus equorum DSM 20675 after 36 hrs by disc diffusion method.
Data set [14] is described as follows: Antibacterial activity against Pseudomonas antimicrobica DSM 8361 after 36 hrs by disc diffusion method. Particulars: burkholderia gladioli.
Another data set concerns Escherichia coli. The experiment in a line: Antibacterial activity against Escherichia coli DSM 426 after 36 hrs by disc diffusion method. The data set is classed as organism-based. The following applies: in vivo.
A further data set has as its system HL-60. The experiment in a line: Cytotoxicity against human HL60 cells after 24 hrs by MTT assay. Particulars: HL-60, 24 h. The data set is classed as cell-based. The essentials: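 MTT colorimetric assay on HL-60 promyelocytic leukemia cells (RPMI 1640, 10% FBS, no antibiotics, 37 °C, 5% CO2) as a preliminary screen for unspecific cytotoxicity; cisplatin as reference.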

A short description of data set [15]: Antifungal activity against Hyphopichia burtonii DSM 70663 after 36 hrs by disc diffusion method.

Calls of active or inactive are those of the source. The calls are words filed in the database; no cut-off is given here.

Sequence of 3-beta-hydroxysteroid-Delta(8),Delta(7)-isomerase (Homo sapiens) (Q15125 whole entry): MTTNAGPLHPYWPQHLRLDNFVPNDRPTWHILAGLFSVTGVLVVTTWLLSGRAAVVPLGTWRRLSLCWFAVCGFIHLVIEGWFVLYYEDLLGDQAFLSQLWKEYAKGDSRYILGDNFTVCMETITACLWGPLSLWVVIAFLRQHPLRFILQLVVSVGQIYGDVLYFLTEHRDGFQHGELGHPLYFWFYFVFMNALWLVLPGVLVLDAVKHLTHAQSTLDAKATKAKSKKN

For the compound `COc1ccc(CCN2CCc3cc(OC)c(O)cc3C2)cc1`, the “isomerase inhibition (active/not active)” value in data set [1] is “inactive”. In addition, the “inhibition (active/not active)” value in [2] is “inactive”. Moreover, in data set [3], the “7-dehydrocholesterol accumulation (active/not active)” value is “inactive”. Further, the “7-DHCR inhibition (active/not active)” value in data set [4] is “inactive”. Moreover, the MIC against Yarrowia lipolytica [5], in the data set on Saccharomyces cerevisiae [6] and against Nakaseomyces glabratus [7] was greater than 20 µg/mL throughout. In addition, the Activity entry (in the data set on Yarrowia lipolytica [8]; with Saccharomyces cerevisiae [9]; with Nakaseomyces glabratus [10]; in data set [11]; in [12]; in data set [13]) was “Non-toxic” each time. For the same compound, the Activity entry (in data set [14]; in the data set on Escherichia coli; in [15]) was “Non-toxic” throughout. The concentration for half-maximal inhibition (IC50) – broadly, the concentration that inhibits the measured activity by half – in the data set with HL-60 was greater than 50 µM.

Take `COc1ccc(CCN2CCc3cc(O)c(OC)cc3C2)cc1`: in [1], the “isomerase inhibition (active/not active)” value is “Active”. For the same compound, the “7-dehydrocholesterol accumulation (active/not active)” value in [3] is “Active”. Moreover, the “7-DHCR inhibition (active/not active)” value in data set [4] is “Active”. The MIC with Yarrowia lipolytica [5], in the data set with Saccharomyces cerevisiae [6] and against Nakaseomyces glabratus [7] was greater than 20 µg/mL each time. Besides, the Activity result (in the data set with Yarrowia lipolytica [8]; in the data set with Saccharomyces cerevisiae [9]; in the data set with Nakaseomyces glabratus [10]; in data set [11]; in data set [12]; in data set [13]) was “Non-toxic” each time. Besides, the Activity result in data set [14] is on record as “Non-toxic”; with Escherichia coli, “Non-toxic”; in data set [15], “Toxic”. In addition, the IC50 in the data set on HL-60 is greater than 50 µM.

As to `COc1cc2c(cc1O)CCN(CCc1ccc(F)cc1)C2`, the “isomerase inhibition (active/not active)” value in data set [1] is “Active”. Further, in data set [3], the “7-dehydrocholesterol accumulation (active/not active)” value is “Active”. In addition, the “7-DHCR inhibition (active/not active)” value in data set [4] is “Active”. In addition, the MIC with Yarrowia lipolytica [5], against Saccharomyces cerevisiae [6] and with Nakaseomyces glabratus [7] was greater than 20 µg/mL in each case. The Activity result (in the data set with Yarrowia lipolytica [8]; with Saccharomyces cerevisiae [9]; in the data set with Nakaseomyces glabratus [10]; in data set [11]; in data set [12]; in data set [13]) was “Non-toxic” throughout. For the same compound, the results for the Activity entry (in data set [14]; in the data set on Escherichia coli; in data set [15]) were “Non-toxic”, “Non-toxic” and “Toxic”, respectively. For the same compound, the IC50 with HL-60 was greater than 50 µM.

On to `COc1ccc2c(c1)CCN(CCc1ccccc1)C2`, for which the “isomerase inhibition (active/not active)” value in data set [1] was “Active”. In [2], the “inhibition (active/not active)” value is “Active”. Further, the “7-dehydrocholesterol accumulation (active/not active)” value in [3] is “inactive”. In [4], the “7-DHCR inhibition (active/not active)” value is “inactive”. Moreover, the MIC against Yarrowia lipolytica [5], in the data set with Saccharomyces cerevisiae [6] and against Nakaseomyces glabratus [7] was greater than 20 µg/mL throughout. In addition, the Activity result (in the data set on Yarrowia lipolytica [8]; with Saccharomyces cerevisiae [9]; in the data set with Nakaseomyces glabratus [10]; in data set [11]; in [12]; in data set [13]) was “Non-toxic” in each case. The Activity result (in data set [14]; in the data set with Escherichia coli; in data set [15]) was “Non-toxic” in each case. Further, the IC50 with HL-60 was greater than 50 µM.

In the case of `Clc1ccccc1C(c1ccccc1)(c1ccccc1)n1ccnc1` [CLOTRIMAZOLE], the MIC against Yarrowia lipolytica [5], in the data set on Saccharomyces cerevisiae [6] and in the data set with Nakaseomyces glabratus [7] was less than 1 µg/mL throughout.

Turning to `COc1ccc(CCN2CCc3cc(OC)ccc3C2)cc1`, the “isomerase inhibition (active/not active)” value in [1] is “Active”. Besides, the “inhibition (active/not active)” value in data set [2] is “Active”. Further, in data set [3], the “7-dehydrocholesterol accumulation (active/not active)” value is “inactive”. Besides, the “7-DHCR inhibition (active/not active)” value in [4] is “inactive”. In addition, the MIC against Yarrowia lipolytica [5], against Saccharomyces cerevisiae [6] and with Nakaseomyces glabratus [7] was greater than 20 µg/mL throughout. Besides, the Activity result (in the data set with Yarrowia lipolytica [8]; with Saccharomyces cerevisiae [9]; in the data set on Nakaseomyces glabratus [10]; in [11]; in data set [12]; in data set [13]) was “Non-toxic” throughout. Moreover, the Activity result (in data set [14]; in the data set on Escherichia coli; in data set [15]) was “Non-toxic” throughout. In the data set with HL-60, this compound displayed a half-maximal inhibitory concentration (IC50) greater than 50 µM.

As for `COc1cc2c(cc1O)CCN(CCc1ccccc1OC)C2`, in data set [3], the “7-dehydrocholesterol accumulation (active/not active)” value was “Active”. In data set [4], the “7-DHCR inhibition (active/not active)” value was “inactive”. In addition, the MIC in the data set on Yarrowia lipolytica [5], against Saccharomyces cerevisiae [6] and in the data set with Nakaseomyces glabratus [7] was greater than 20 µg/mL each time. Moreover, the Activity result (in the data set with Yarrowia lipolytica [8]; in the data set on Saccharomyces cerevisiae [9]; with Nakaseomyces glabratus [10]; in data set [11]; in [12]; in data set [13]) was “Non-toxic” each time. The Activity result (in data set [14]; in the data set on Escherichia coli; in data set [15]) was “Non-toxic” in each case. In addition, the IC50 with HL-60 is greater than 50 µM.

Regarding `COc1ccc(CCN2CCc3cc(OC)c(OC)cc3C2)cc1`, in [1], the “isomerase inhibition (active/not active)” value is “Active”. In addition, the “inhibition (active/not active)” value in [2] is “Active”. In [3], the “7-dehydrocholesterol accumulation (active/not active)” value was “inactive”. Moreover, the “7-DHCR inhibition (active/not active)” value in data set [4] was “inactive”. The MIC in the data set on Yarrowia lipolytica [5], against Saccharomyces cerevisiae [6] and against Nakaseomyces glabratus [7] was greater than 20 µg/mL in each case. Moreover, the Activity result (in the data set on Yarrowia lipolytica [8]; in the data set with Saccharomyces cerevisiae [9]; in the data set with Nakaseomyces glabratus [10]; in data set [11]; in data set [12]; in [13]) was “Non-toxic” each time. The Activity entry (in [14]; in the data set on Escherichia coli; in [15]) was “Non-toxic” in each case. Besides, the concentration for half-maximal inhibition (IC50) in the data set with HL-60 is greater than 50 µM.

With `Oc1ccc(CCN2CCc3cc(O)ccc3C2)cc1`, the “7-dehydrocholesterol accumulation (active/not active)” value in data set [3] is “Active”. In addition, the “7-DHCR inhibition (active/not active)” value in data set [4] was “inactive”. Besides, the MIC against Yarrowia lipolytica [5], with Saccharomyces cerevisiae [6] and with Nakaseomyces glabratus [7] was greater than 20 µg/mL throughout. Also, the Activity result (in the data set on Yarrowia lipolytica [8]; in the data set on Saccharomyces cerevisiae [9]; with Nakaseomyces glabratus [10]; in data set [11]; in data set [12]; in data set [13]) was “Non-toxic” in each case. Besides, the Activity entry (in [14]; with Escherichia coli; in [15]) was “Non-toxic” in each case. This compound also came in with an IC50 in the data set with HL-60 greater than 50 µM.

In the case of `COc1ccc(CCN2CCc3cc4c(cc3C2)OCO4)cc1`, in data set [1], the “isomerase inhibition (active/not active)” value is “Active”. In addition, in [2], the “inhibition (active/not active)” value is “Active”. Further, the “7-dehydrocholesterol accumulation (active/not active)” value in data set [3] was “inactive”. Also, the “7-DHCR inhibition (active/not active)” value in [4] is “inactive”. The MIC against Yarrowia lipolytica [5], in the data set with Saccharomyces cerevisiae [6] and in the data set on Nakaseomyces glabratus [7] was greater than 20 µg/mL throughout. In addition, the Activity entry (in the data set on Yarrowia lipolytica [8]; in the data set with Saccharomyces cerevisiae [9]; in the data set with Nakaseomyces glabratus [10]; in [11]; in data set [12]; in data set [13]) was “Non-toxic” each time. Besides, the Activity entry (in data set [14]; in the data set on Escherichia coli; in data set [15]) was “Non-toxic” throughout. In the data set on HL-60, the IC50 was greater than 50 µM.

The record behind these values is ChEMBL document CHEMBL2169759, “A new class of selective and potent 7-dehydrocholesterol reductase inhibitors” (J Med Chem, 2012).
